ChEMBL document CHEMBL1140263, “Structure-based design, synthesis, and study of potent inhibitors of beta-ketoacyl-acyl carrier protein synthase III as potential antimicrobial agents” (J Med Chem, 2005)
Values after ≈ are worked out from the molar mass of the structure shown.

Experiments:
[1] = molecular target: T1, Beta-ketoacyl-[acyl-carrier-protein] synthase III (Enterococcus faecalis (strain ATCC 700802 / V583), UniProt Q820T1); experiment: Inhibitory concentration against Enterococcus faecalis beta-Ketoacyl-acyl carrier protein synthase III
T1 sequence (Q820T1 whole entry): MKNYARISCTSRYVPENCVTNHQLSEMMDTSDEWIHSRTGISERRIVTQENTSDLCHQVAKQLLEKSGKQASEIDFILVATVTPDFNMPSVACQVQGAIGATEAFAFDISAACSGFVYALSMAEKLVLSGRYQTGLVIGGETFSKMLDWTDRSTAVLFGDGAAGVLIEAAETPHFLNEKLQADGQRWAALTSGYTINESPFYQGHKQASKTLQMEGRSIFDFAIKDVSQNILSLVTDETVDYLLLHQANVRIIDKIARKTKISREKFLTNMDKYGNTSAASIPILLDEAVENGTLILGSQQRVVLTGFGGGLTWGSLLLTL
Summary of the method: (§1)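 Coupled FabD/FabH radiometric assay with His-tagged or tagless FabH expressed in E. coli BL21(DE3). The mix held 100 mM sodium phosphate pH 7.0, 2 mM DTT, 1 mM MgCl₂, 12.5 µM E. coli holo-ACP, 10 nM FabD and 3-5 nM FabH. Malonyl-CoA was added for 1 min, then acetyl-CoA plus [³H]acetyl-CoA, NADH and NADPH for 19 min. TCA-precipitated protein was counted by liquid scintillation; DMSO ≤2% final.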

[2] = molecular target: T2, Beta-ketoacyl-[acyl-carrier-protein] synthase III (Streptococcus pyogenes serotype M3 (strain ATCC BAA-595 / MGAS315), UniProt P0DB00); experiment: Inhibitory concentration against Streptococcus pyogenes beta-Ketoacyl-acyl carrier protein synthase III
T2 sequence (P0DB00 whole entry): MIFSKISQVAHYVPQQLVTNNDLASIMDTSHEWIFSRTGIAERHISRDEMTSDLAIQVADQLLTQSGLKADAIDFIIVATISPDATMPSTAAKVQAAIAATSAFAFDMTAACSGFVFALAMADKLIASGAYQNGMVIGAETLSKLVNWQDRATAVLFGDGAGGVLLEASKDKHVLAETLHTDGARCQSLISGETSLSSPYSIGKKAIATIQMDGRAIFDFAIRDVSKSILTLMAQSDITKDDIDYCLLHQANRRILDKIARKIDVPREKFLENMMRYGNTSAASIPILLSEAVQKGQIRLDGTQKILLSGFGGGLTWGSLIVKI
Summary of the method: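 S. pyogenes FabH (10 nM, His-tagged or tagless, expressed in E. coli BL21(DE3)) was run in a coupled assay with 10 nM FabD, 12.5 µM holo-ACP, 100 mM sodium phosphate pH 7.0, 2 mM DTT and 1 mM MgCl₂. Malonyl-CoA was added for 1 min, then [³H]acetyl-CoA/acetyl-CoA with NADH and NADPH for 19 min. The reaction was stopped with cold TCA and the pellet read by scintillation. Inhibitor DMSO ≤2%.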

[3] = system: Neisseria meningitidis; experiment: Minimum inhibitory concentration against Neisseria meningitides MC58 in presence of membrane permeablizing agent polymyxin B; format: functional
[4] = molecular target: T3, Beta-ketoacyl-[acyl-carrier-protein] synthase III (Haemophilus influenzae (strain ATCC 51907 / DSM 11121 / KW20 / Rd), UniProt P43711); experiment: Inhibitory concentration against Haemophilus influenzae beta-Ketoacyl-acyl carrier protein synthase III; summary of the method: as §1
T3 sequence (P43711 whole entry): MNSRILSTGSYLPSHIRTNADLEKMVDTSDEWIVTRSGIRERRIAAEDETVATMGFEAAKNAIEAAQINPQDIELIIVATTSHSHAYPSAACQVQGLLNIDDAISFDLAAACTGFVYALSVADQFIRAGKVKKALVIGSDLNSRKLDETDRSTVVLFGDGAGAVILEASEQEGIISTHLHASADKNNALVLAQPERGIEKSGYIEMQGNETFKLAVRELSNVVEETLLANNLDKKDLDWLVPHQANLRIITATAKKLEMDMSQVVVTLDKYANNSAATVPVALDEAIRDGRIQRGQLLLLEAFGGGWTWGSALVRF

[5] = molecular target: T4, Beta-ketoacyl-[acyl-carrier-protein] synthase III (Staphylococcus aureus subsp. aureus Mu50, UniProt P68795); experiment: Inhibitory concentration against Staphylococcus aureus beta-Ketoacyl-acyl carrier protein synthase III
T4 sequence (P68795 whole entry): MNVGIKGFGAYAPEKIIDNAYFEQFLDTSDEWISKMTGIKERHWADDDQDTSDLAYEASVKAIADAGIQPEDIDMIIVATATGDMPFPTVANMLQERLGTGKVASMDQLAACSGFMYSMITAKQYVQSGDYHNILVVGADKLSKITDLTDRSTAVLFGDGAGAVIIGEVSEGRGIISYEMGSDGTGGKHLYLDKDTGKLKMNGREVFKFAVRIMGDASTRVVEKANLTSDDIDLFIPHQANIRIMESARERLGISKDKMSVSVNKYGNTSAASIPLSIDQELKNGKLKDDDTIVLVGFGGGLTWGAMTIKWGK
Summary of the method: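 Coupled FabD/FabH radiometric assay, 100 µL final, pH 7.0: 100 mM sodium phosphate, 2 mM DTT, 1 mM MgCl2, 12.5 µM E. coli holo-ACP, 10 nM FabD, 20 nM S. aureus FabH (His-tagged or tagless, expressed in E. coli BL21(DE3)). FabD started with malonyl-CoA for 1 min. Acetyl-CoA plus [3H]acetyl-CoA, NADH and NADPH then added; FabH reaction 19 min. Stopped with TCA; pellet counted by liquid scintillation. DMSO ≤2% final.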

[6] = Minimum inhibitory concentration against Enterococcus faecalis VRE 583; format: functional, Enterococcus faecalis V583
[7] = system: Escherichia coli; experiment: Minimum inhibitory concentration against Escherichia coli TolC- mutant in presence of membrane permeablizing agent polymyxin B; format: functional
[8] = system: Staphylococcus aureus; experiment: Minimum inhibitory concentration against Staphylococcus aureus MRSA 703; format: functional
[9] = system: Streptococcus pneumoniae; experiment: Minimum inhibitory concentration against Streptococcus pneumonia ATCC 6301; format: functional
[10] = system: Streptococcus pyogenes; experiment: Minimum inhibitory concentration against Streptococcus pyogenes NZ131; format: functional

O=C(Nc1ccccc1C(=O)O)c1ccc(F)c(Oc2ccccc2)c1
IC50 [1]: 3.8 µM

O=C(Nc1ccccc1C(=O)O)c1ccc(-c2cccc(OC(F)(F)F)c2)c(Oc2ccccc2)c1
IC50 [1]: 0.47 µM

O=C(Nc1ccccc1C(=O)O)c1ccc(-c2ccccc2)c(Oc2ccccc2)c1
IC50 [2]: 50 nM | MIC [3]: 1.4 µg/mL | IC50 [4]: > 100 µM | IC50 [5]: 10 µM | IC50 [1]: 0.056 µM | MIC [6]: 22 µg/mL (≈ 53.7 µM) | MIC [7]: 1.4 µg/mL | MIC [8]: 11.3 µg/mL (≈ 27.6 µM) | MIC [9]: 1.4 µg/mL (≈ 3.42 µM)

O=C(Nc1ccccc1C(=O)O)c1ccc(-c2cn[nH]c2)c(Oc2ccccc2)c1
IC50 [1]: 22 µM

CCN(CC)S(=O)(=O)c1cc(C(=O)Nc2ccccc2C(=O)O)ccc1OCC1CCCC1
IC50 [1]: 2.1 µM

O=C(Nc1ccccc1C(=O)O)c1ccc(N2CCCCC2)c(Oc2ccccc2)c1
IC50 [1]: 0.29 µM

Cc1ccc(-c2ccc(C(=O)Nc3ccccc3C(=O)O)cc2Oc2ccccc2)cc1
IC50 [1]: 0.16 µM

O=C(Nc1cccc(F)c1C(=O)O)c1cccc(Oc2ccccc2)c1
IC50 [1]: 6 µM

O=C(Nc1cccnc1C(=O)O)c1cccc(Oc2ccccc2)c1
IC50 [1]: 290 µM

O=C(Nc1ccsc1C(=O)O)c1cccc(Oc2ccccc2)c1
IC50 [1]: 10.1 µM

O=C(Nc1ccccc1C(=O)O)c1ccc(Br)c(Oc2ccccc2)c1
IC50 [1]: 1.1 µM

O=C(O)c1ccc(-c2ccc(C(=O)Nc3ccccc3C(=O)O)cc2Oc2ccccc2)cc1
IC50 [1]: 2.1 µM

O=C(O)c1ccc(Oc2cccc(C(=O)Nc3ccccc3C(=O)O)c2)cc1
IC50 [1]: 4.4 µM

O=C(Nc1ncccc1C(=O)O)c1cccc(Oc2ccccc2)c1
IC50 [1]: > 1000 µM

O=C(Nc1ccccc1C(=O)O)c1ccc(-c2ccc(F)c(F)c2)c(Oc2ccccc2)c1
IC50 [1]: 0.33 µM

CN1CCN(c2ccc(C(=O)Nc3ccccc3C(=O)O)cc2Oc2ccccc2)CC1
IC50 [1]: 25 µM

CCN(CC)S(=O)(=O)c1cc(C(=O)Nc2ccccc2C(=O)O)ccc1F
IC50 [1]: 8.4 µM

O=C(Nc1ccccc1C(=O)O)c1ccc(-c2ccc(O)cc2)c(Oc2ccccc2)c1
IC50 [1]: 0.41 µM

CCOc1ccc(-c2ccc(C(=O)Nc3ccccc3C(=O)O)cc2Oc2ccccc2)cc1
IC50 [1]: 0.22 µM

O=C(Nc1ccccc1C(=O)O)c1ccc(-c2ccc(F)c(Cl)c2)c(Oc2ccccc2)c1
IC50 [1]: 0.57 µM

O=C(Nc1cccc(O)c1C(=O)O)c1cccc(Oc2ccccc2)c1
IC50 [1]: 0.41 µM

O=C(Nc1ccccc1C(=O)O)c1ccc(-c2cccnc2)c(Oc2ccccc2)c1
IC50 [1]: 0.11 µM

CCN(CC)S(=O)(=O)c1cc(C(=O)Nc2ccccc2C(=O)O)ccc1-c1ccccc1
IC50 [1]: 1.6 µM

O=C(Nc1ccccc1C(=O)O)c1cccc(Oc2ccncc2)c1
IC50 [1]: 10 µM

O=C(Nc1ccccc1C(=O)O)c1ccc(-c2ccc(F)cc2F)c(Oc2ccccc2)c1
MIC [3]: 0.36 µg/mL | MIC [10]: 2.8 µg/mL (≈ 6.29 µM) | IC50 [1]: 0.16 µM | MIC [6]: 11.3 µg/mL (≈ 25.4 µM) | MIC [7]: 0.7 µg/mL | MIC [8]: 5.6 µg/mL (≈ 12.6 µM) | MIC [9]: 2.8 µg/mL (≈ 6.29 µM)

CCN(CC)S(=O)(=O)c1cc(C(=O)Nc2ccccc2C(=O)O)ccc1OC
IC50 [1]: 11.4 µM

O=C(Nc1ccccc1C(=O)O)c1ccc(-c2ccc(C(F)(F)F)cc2)c(Oc2ccccc2)c1
MIC [3]: 1.4 µg/mL | MIC [10]: 2.8 µg/mL (≈ 5.86 µM) | IC50 [1]: 0.096 µM | MIC [6]: 5.6 µg/mL (≈ 11.7 µM) | MIC [7]: 0.7 µg/mL | MIC [8]: 5.6 µg/mL (≈ 11.7 µM) | MIC [9]: 0.7 µg/mL (≈ 1.47 µM)

O=C(O)c1cccc(Oc2cccc(C(=O)Nc3ccccc3C(=O)O)c2)c1
IC50 [1]: 3.7 µM

CC1CN(c2ccc(C(=O)Nc3ccccc3C(=O)O)cc2Oc2ccccc2)CC(C)N1 (configuration not stated)
IC50 [1]: 38 µM

Cc1cc(-c2ccc(C(=O)Nc3ccccc3C(=O)O)cc2Oc2ccccc2)ccc1F
MIC [3]: 0.7 µg/mL | MIC [10]: 2.8 µg/mL (≈ 6.34 µM) | IC50 [1]: 0.24 µM | MIC [6]: 2.8 µg/mL (≈ 6.34 µM) | MIC [7]: 0.7 µg/mL | MIC [8]: 5.6 µg/mL (≈ 12.7 µM) | MIC [9]: 0.7 µg/mL (≈ 1.59 µM)

CCN(CC)S(=O)(=O)c1cc(C(=O)Nc2ccccc2C(=O)O)ccc1N1CCCCC1
IC50 [1]: 2.2 µM

CCN(CC)S(=O)(=O)c1cc(C(=O)Nc2ccccc2C(=O)O)ccc1Oc1ccccc1
IC50 [1]: 6.1 µM

CCN(CC)S(=O)(=O)c1cc(C(=O)Nc2ccccc2C(=O)O)cc(C)c1Br
IC50 [1]: 160 µM

CC(C)c1cccc(-c2ccc(C(=O)Nc3ccccc3C(=O)O)cc2Oc2ccccc2)c1
MIC [3]: 1.4 µg/mL | MIC [10]: 2.8 µg/mL (≈ 6.2 µM) | IC50 [1]: 0.79 µM | MIC [6]: 5.6 µg/mL (≈ 12.4 µM) | MIC [7]: 2.8 µg/mL | MIC [8]: 5.6 µg/mL (≈ 12.4 µM) | MIC [9]: 1.4 µg/mL (≈ 3.1 µM)

CCN(CC)S(=O)(=O)c1cc(C(=O)Nc2ccccc2C(=O)O)ccc1Br
IC50 [1]: 1.6 µM

O=C(Nc1sccc1C(=O)O)c1cccc(Oc2ccccc2)c1
IC50 [1]: 43 µM

O=C(Nc1ccccc1C(=O)O)c1cccc(Oc2ccc(F)cc2)c1
IC50 [1]: 5 µM

O=C(Nc1ccccc1C(=O)O)c1ccc(N2CCSCC2)c(Oc2ccccc2)c1
IC50 [1]: 1.2 µM

O=C(Nc1ccccc1C(=O)O)c1cccc(Oc2ccccc2)c1
IC50 [1]: 2.7 µM

O=C(Nc1ccccc1C(=O)O)c1ccc(N2CCOCC2)c(Oc2ccccc2)c1
IC50 [1]: 3.2 µM

Cc1cc(-c2ccc(C(=O)Nc3ccccc3C(=O)O)cc2Oc2ccccc2)ccc1Cl
MIC [3]: 0.7 µg/mL | MIC [10]: 1.4 µg/mL (≈ 3.06 µM) | IC50 [1]: 0.25 µM | MIC [6]: 5.6 µg/mL (≈ 12.2 µM) | MIC [7]: 0.7 µg/mL | MIC [8]: 5.6 µg/mL (≈ 12.2 µM) | MIC [9]: 2.8 µg/mL (≈ 6.11 µM)

CC1CC(C)CN(c2ccc(C(=O)Nc3ccccc3C(=O)O)cc2Oc2ccccc2)C1 (configuration not stated)
MIC [3]: 2.8 µg/mL | MIC [10]: 2.8 µg/mL (≈ 6.3 µM) | IC50 [1]: 0.27 µM | MIC [6]: 11.3 µg/mL (≈ 25.4 µM) | MIC [7]: 5.6 µg/mL | MIC [8]: 5.6 µg/mL (≈ 12.6 µM) | MIC [9]: 2.8 µg/mL (≈ 6.3 µM)

O=C(Nc1ccccc1C(=O)O)c1ccc(N2CCNCC2)c(Oc2ccccc2)c1
IC50 [1]: 185 µM
